Experiment [1] can be described thus: HUVEC growth inhibition – cell-based, human, primary screen (AID 575;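 active means viability at or below 30% in both replicate assays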;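 further: 100% = median of untreated cell wells with 0.1% DMSO on each plate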). To be noted: HUVEC proliferation, CellTiter-Glo luminescence, 72 h; at 10 µM; stronger effect = lower value. The gist of the method:
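material = primary HUVEC, no more than 12 passages | input = 1250 cells per well | controls = vehicle and MePR control wells | measured by = CTG luminescence | times = 72 h compound incubation | format = collagen-coated 384-well format | read-out = % viability vs DMSO wells | doses = single 10 µM dose, 0.1% DMSO, from 5x medium stock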

A short description of experiment [2]: growth inhibitors of H69AR lung tumor, primary screen, human, duplicate replicates (AID 580).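 Further: 100% = mean luminescence of untreated wells and 0% = no signal.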 To be noted: H69AR lung tumor cells viability, ATP luminescence, 72 h; at 10 µM; stronger effect = lower value.
Experiment [3] is described as follows: reversal of MRP1-mediated doxorubicin resistance, pilot screen, H69AR cells, doxorubicin co-treatment (AID 601;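 active means viability loss from added drug above about 55%, and viability with drug at most 40%, in both replicates, limit read from the data, passing the limit was not always enough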). To be noted: CellTiter-Glo, 72 h, at 10 µM; for differential viability (reversal): stronger effect = higher value. (ATP-based viability assays read luminescence as a measure of living cells.)
A short description of experiment [4]: 384-well plate pilot, post-Golgi transport modulator project, inhibition of yeast transport mutant growth (AID 636; in the data active means inhibition above about 31%). To be noted: absorbance 615 nm, about 18 h, stronger effect = higher value.
Experiment [5] can be described thus: growth suppression of yeast trafficking mutant, preliminary HTS, modulators of trafficking downstream of Golgi apparatus project, 1536-format plate, OD 615 nm (AID 637; in the data active means inhibition above about 30%). To be noted: yeast transport mutant growth, absorbance 615 nm, 18 h; stronger effect = higher value.
Setting [6] is: H69AR cells + 2 uM doxorubicin, measured here: viability with 2 uM doxorubicin, stronger effect = lower value.
Setting [7] is: H69AR cells, compound alone cytotoxicity.

Data on 20 molecules can be found in PubChem BioAssay.

In general, viability refers to a read-out of living cells in per cent, often relative to untreated cells. For orientation: inhibition means the relative decrease from the control value, in per cent.

The source made the active and inactive calls.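 How the source made its calls, unless noted: active means viability at or under a set limit in both replicates, limit being median viability minus 3 SD (cut at about 48% in these data, passing the limit was not always enough); inconclusive means at or under the limit in just one replicate; inactive means at or above the limit in both replicates.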

Turning to `CC(=O)Nc1ccc(N2CCN(Cc3ccccc3F)CC2)cc1`, the viability in experiment [1] was 88.8% (inactive); in experiment [2], 92.5% (inactive); in experiment [3] (setting [6]), 83.8%; in experiment [3] (setting [7]), 92.5%. The differential viability (reversal) in experiment [3] (H69AR cells + 2 uM doxorubicin) is 8.67% (inactive). Further, the inhibition in experiment [4] was -0.91% (inactive); in experiment [5], 1.11% (inactive).

With `CCS(=O)(=O)c1ccc(S(=O)(=O)CC)s1`, the viability in experiment [1] is 104% (inactive); in experiment [2], 104% (inactive); in experiment [3] (setting [6]), 104%; in experiment [3] (setting [7]), 104%. Further, the differential viability (reversal) in experiment [3] (H69AR cells + 2 uM doxorubicin) was 0.02% (inactive). Besides, the inhibition was -2.73% (inactive) in experiment [4] and -1.59% (inactive) in experiment [5].

For `N#CCCn1cnc2ccccc21`, the viability is 108% (inactive) in experiment [1], 104% (inactive) in experiment [2], 100% in experiment [3] (setting [6]) and 104% in experiment [3] (setting [7]). Further, the differential viability (reversal) in experiment [3] (H69AR cells + 2 uM doxorubicin) was 3.56% (inactive). Moreover, the inhibition in experiment [4] is 0.52% (inactive); in experiment [5] it was -3.97% (inactive).

Consider `Cc1cc(/C=c2/sc3nc4ccccc4n3c2=O)c(C)n1-c1ccccn1`, for which the viability is 77.6% (inactive) in experiment [1], 63% (inactive) in experiment [2], 65.2% in experiment [3] (setting [6]) and 63% in experiment [3] (setting [7]). Further, the differential viability (reversal) in experiment [3] (H69AR cells + 2 uM doxorubicin) was -2.23% (inactive). Further, the inhibition in experiment [4] was 2.4% (inactive); in experiment [5] it was -0.48% (inactive).

Take `Cc1ccc(-c2nnnn2CS(=O)(=O)c2ccccc2)cc1`: the viability in experiment [1] is 86.7% (inactive); in experiment [2] it was 96.4% (inactive); in experiment [3] (setting [6]) it was 91.1%; in experiment [3] (setting [7]), 96.4%. Further, the differential viability (reversal) in experiment [3] (H69AR cells + 2 uM doxorubicin) is 5.26% (inactive). Further, the inhibition in experiment [4] was -2.08% (inactive); in experiment [5] it was -2.22% (inactive).

As to `COc1ccccc1-c1c(C)nn2c(C)c(C(C)=O)cnc12`, the viability in experiment [1] was 111% (inactive); in experiment [2] it was 94.3% (inactive); in experiment [3] (setting [6]) it was 84%; in experiment [3] (setting [7]), 94.3%. For the same molecule, in experiment [3] (H69AR cells + 2 uM doxorubicin), the differential viability (reversal) is 10.3% (inactive). Besides, the inhibition was -6.1% (inactive) in experiment [4] and 1.27% (inactive) in experiment [5].

With `Nc1nnc(-c2cc3ccccc3oc2=O)s1`, the viability in experiment [1] was 91.8% (inactive); in experiment [2] it was 91.7% (inactive); in experiment [3] (setting [6]), 91.4%; in experiment [3] (setting [7]) it was 91.7%. Moreover, in experiment [3] (H69AR cells + 2 uM doxorubicin), the differential viability (reversal) is 0.3% (inactive). The inhibition was -0.66% (inactive) in experiment [4] and 2.38% (inactive) in experiment [5].

Turning to `COc1ccc(C(=O)Nc2ccccc2C(=O)NCCN2CCOCC2)cc1`, the viability in experiment [1] is 107% (inactive); in experiment [2], 95.8% (inactive); in experiment [3] (setting [6]) it was 92.8%; in experiment [3] (setting [7]), 95.8%. Further, the differential viability (reversal) in experiment [3] (H69AR cells + 2 uM doxorubicin) was 2.99% (inactive). Moreover, the inhibition in experiment [4] is 0% (inactive); in experiment [5], -4.13% (inactive).

Turning to `CCN(CC)CCNC(=O)C1CCN(S(=O)(=O)N2CCCCC2)CC1`, the viability in experiment [1] was 100% (inactive); in experiment [2] it was 94.8% (inactive); in experiment [3] (setting [6]) it was 94.6%; in experiment [3] (setting [7]), 94.8%. Further, the differential viability (reversal) in experiment [3] (H69AR cells + 2 uM doxorubicin) was 0.23% (inactive). Further, the inhibition in experiment [4] is -3.82% (inactive); in experiment [5], 0.32% (inactive).

With `CSc1cccc(NC(=O)C2CCN(S(C)(=O)=O)CC2)c1`, the viability is 107% (inactive) in experiment [1], 90.3% (inactive) in experiment [2], 89.6% in experiment [3] (setting [6]) and 90.3% in experiment [3] (setting [7]). Also, in experiment [3] (H69AR cells + 2 uM doxorubicin), the differential viability (reversal) was 0.77% (inactive). In addition, the inhibition was -4.08% (inactive) in experiment [4] and 2.06% (inactive) in experiment [5].

As for `CCc1c(C(=O)NCCc2ccc(OC)c(OC)c2)[nH]c(C)c1C(C)=O`, the viability is 98.6% (inactive) in experiment [1], 87% (inactive) in experiment [2], 82.1% in experiment [3] (setting [6]) and 87% in experiment [3] (setting [7]). For the same molecule, the differential viability (reversal) in experiment [3] (H69AR cells + 2 uM doxorubicin) is 4.88% (inactive). For the same molecule, the values for the inhibition in experiment [4] and in experiment [5] were -5.2% (inactive) and 3.97% (inactive), respectively.

Turning to `CC(C)(C)C1CCc2c(sc3c2C(=O)NC(c2ccco2)N3)C1` (stereo not given), the viability in experiment [1] was 72.5% (inactive); in experiment [2], 88.5% (inactive); in experiment [3] (setting [6]), 98.9%; in experiment [3] (setting [7]), 88.5%. In addition, in experiment [3] (H69AR cells + 2 uM doxorubicin), the differential viability (reversal) is -10.4% (inactive). Also, the inhibition in experiment [4] is 1.97% (inactive); in experiment [5], -0.16% (inactive).

As for `COc1ccc(C2C(C#N)=C(N)Oc3cc4c(cc32)OCO4)cc1` (stereo not given), the viability in experiment [1] is 53.4% (inactive); in experiment [2], 32.8% (active); in experiment [3] (setting [6]), 82.2%; in experiment [3] (setting [7]), 32.8%. Further, the differential viability (reversal) in experiment [3] (H69AR cells + 2 uM doxorubicin) is -49.4% (inactive). Further, the values for the inhibition in experiment [4] and in experiment [5] were -5.07% (inactive) and -1.11% (inactive), respectively.

In the case of `CCc1ccc(NC(=O)c2cccnc2)cc1`, the viability was 95.9% (inactive) in experiment [1], 105% (inactive) in experiment [2], 81.7% in experiment [3] (setting [6]) and 105% in experiment [3] (setting [7]). In experiment [3] (H69AR cells + 2 uM doxorubicin), the differential viability (reversal) was 23.7% (inactive). Also, the inhibition in experiment [4] was -7.2% (inactive); in experiment [5], -3.02% (inactive).

For the molecule `CS(=O)(=O)N1CCC(C(=O)NCCC2=CCCCC2)CC1`, the viability in experiment [1] was 99.7% (inactive); in experiment [2], 99.9% (inactive); in experiment [3] (setting [6]) it was 79.6%; in experiment [3] (setting [7]), 99.9%. Moreover, in experiment [3] (H69AR cells + 2 uM doxorubicin), the differential viability (reversal) is 20.4% (inactive). Also, the inhibition in experiment [4] is -5.73% (inactive); in experiment [5], -1.11% (inactive).

`CCNc1oc(COc2cccc(C)c2)nc1C#N`: the viability is 101% (inactive) in experiment [1], 90.9% (inactive) in experiment [2], 77.1% in experiment [3] (setting [6]) and 90.9% in experiment [3] (setting [7]). The differential viability (reversal) in experiment [3] (H69AR cells + 2 uM doxorubicin) is 13.8% (inactive). In addition, the inhibition was -7.53% (inactive) in experiment [4] and -10.3% (inactive) in experiment [5].

As to `Cc1ccc(O)c(C(=O)c2cc(C#N)c(=O)n(CC3CCCO3)c2)c1` (stereo not given), the viability in experiment [1] is 93.2% (inactive); in experiment [2], 89.7% (inactive); in experiment [3] (setting [6]), 92.6%; in experiment [3] (setting [7]), 89.7%. Further, the differential viability (reversal) in experiment [3] (H69AR cells + 2 uM doxorubicin) is -2.82% (inactive). Further, the results for the inhibition in experiment [4] and in experiment [5] were -1.3% (inactive) and 0.16% (inactive), respectively.

For the molecule `Cc1cc(C)c2c(N)c(C(=O)c3ccccc3)oc2n1`, the viability in experiment [1] was 80.2% (inactive); in experiment [2] it was 90.4% (inactive); in experiment [3] (setting [6]), 92.1%; in experiment [3] (setting [7]), 90.4%. Also, the differential viability (reversal) in experiment [3] (H69AR cells + 2 uM doxorubicin) was -1.71% (inactive). In addition, the inhibition in experiment [4] was -7.6% (inactive); in experiment [5] it was 2.22% (inactive).

For the molecule `COc1ccc(Cl)cc1Nc1nc(NCCO)nc(N2CCCC2)n1`, the viability in experiment [1] is 55.1% (inactive); in experiment [2], 89.3% (inactive); in experiment [3] (setting [6]), 99.6%; in experiment [3] (setting [7]), 89.3%. The differential viability (reversal) in experiment [3] (H69AR cells + 2 uM doxorubicin) was -10.3% (inactive). The inhibition was -7.57% (inactive) in experiment [4] and 8.41% (inactive) in experiment [5].

For the molecule `COc1cccc(C(=O)Nc2cnc(NC(=O)c3ccco3)cc2C)c1`, the viability in experiment [1] is 103% (inactive); in experiment [2], 86.6% (inactive); in experiment [3] (setting [6]) it was 78.1%; in experiment [3] (setting [7]), 86.6%. In experiment [3] (H69AR cells + 2 uM doxorubicin), the differential viability (reversal) is 8.55% (inactive). Further, the values for the inhibition in experiment [4] and in experiment [5] were -2.21% (inactive) and -4.44% (inactive), respectively.
